Results taken from ChEMBL document CHEMBL1158358, “Synthesis, antimicrobial and cytotoxic activities of some 5-arylidene-4-thioxo-thiazolidine-2-ones” (Eur J Med Chem, 2009).
Converted amounts (≈) assume the structure as drawn.

Key:
Assay type in all cases: functional
[1] = test system: Mycolicibacterium smegmatis; assay: Antimicrobial activity against Mycobacterium smegmatis UFPEDA 71 after 20 hrs by twofold serial dilution technique; details: UFPEDA 71, 20 h
Procedure, shortened: (§1)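 MIC was determined by twofold serial dilution. Bacteria were tested in plates at 10⁵ CFU/plate and read after 20 h. C. albicans was tested in tubes at 10³ CFU/tube and read after 48 h. All incubations were at 35 °C. Medium plus DMSO served as the negative control.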

Enterococcus faecalis [2] = assay: Antimicrobial activity against multidrug-resistant Enterococcus faecalis H.C. 21944 isolate after 20 hrs by twofold serial dilution technique; details: H.C. 21944, 20 h
Procedure, shortened: (§2)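 Twofold serial dilution MIC in agar plates against Gram-positive strains and multidrug-resistant clinical isolates. Inoculum applied was 10⁵ CFU/plate. Plates with culture medium plus DMSO served as negative control. MIC was read after incubation at 35 °C for 20 h.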

NCI-H292 [3] = assay: Cytotoxicity against human NCI-H292 cells at 1.25 ug/mL after 72 hrs by MTT assay; details: NCI-H292, 72 h, read-out: GI
Procedure, shortened: (§3)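 MTT antiproliferative assay. Cells were diluted to 10⁵ cells/mL in 96-well plates and preincubated for 24 h at 37 °C in humid 5% CO₂. Compounds or vincristine (reference) were then added. Formazan was dissolved and OD read at 540 nm, compared with medium-only control cells. Run in triplicate.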

HEp-2 [4] = assay: Cytotoxicity against human Hep2 cells at 1.25 ug/mL after 72 hrs by MTT assay; details: HEp-2, 72 h, read-out: GI; procedure, shortened: as §3
Enterococcus faecalis [5] = assay: Antimicrobial activity against Enterococcus faecalis UFPEDA 138 at 300 ug/disk after 24 hrs by disk diffusion method; details: UFPEDA 138, 24 h, read-out: IZ
Procedure, shortened: (§4)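 Preliminary screen by disk diffusion. Paper disks (6 mm) holding 300 µg of compound were placed on agar plates inoculated with a standardized microbial suspension. DMSO-only disks served as negative controls. A mean inhibition zone below 7 mm was scored as no sensitivity. Values are means, n = 3.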

HEp-2 [6] = assay: Cytotoxicity against human Hep2 cells at 5 ug/mL after 72 hrs by MTT assay; details: HEp-2, 72 h, read-out: GI; procedure, shortened: as §3
Staphylococcus aureus [7] = assay: Antimicrobial activity against Staphylococcus aureus UFPEDA 01 after 20 hrs by twofold serial dilution technique; details: UFPEDA 01, 20 h; procedure, shortened: as §2
HEp-2 [8] = assay: Cytotoxicity against human Hep2 cells at 10 ug/mL after 72 hrs by MTT assay; details: HEp-2, 72 h, read-out: GI; procedure, shortened: as §3
Micrococcus luteus [9] = assay: Antimicrobial activity against Micrococcus luteus UFPEDA 06 at 300 ug/disk after 24 hrs by disk diffusion method; details: UFPEDA 06, 24 h, read-out: IZ; procedure, shortened: as §4
Staphylococcus aureus [10] = assay: Antimicrobial activity against multidrug-resistant Staphylococcus aureus H.C. 20981 isolate after 20 hrs by twofold serial dilution technique; details: H.C. 20981, 20 h; procedure, shortened: as §2
Escherichia coli = assay: Antimicrobial activity against Escherichia coli UFPEDA 224 at 300 ug/disk after 24 hrs by disk diffusion method; details: UFPEDA 224, 24 h, read-out: IZ; procedure, shortened: as §4
[11] = test system: Mycolicibacterium smegmatis; assay: Antimicrobial activity against Mycobacterium smegmatis UFPEDA 71 at 300 ug/disk after 24 hrs by disk diffusion method; details: UFPEDA 71, 24 h, read-out: IZ; procedure, shortened: as §4
Staphylococcus [12] = assay: Antimicrobial activity against coagulase-negative Staphylococcus H.A.M. 278 isolate after 20 hrs by twofold serial dilution technique; details: H.A.M. 278, 20 h; procedure, shortened: as §1
Enterococcus faecalis [13] = assay: Antimicrobial activity against multidrug-resistant Enterococcus faecalis H.C. 24708 isolate after 20 hrs by twofold serial dilution technique; details: H.C. 24708, 20 h; procedure, shortened: as §2
Enterococcus faecalis [14] = assay: Antimicrobial activity against Enterococcus faecalis UFPEDA 138 after 20 hrs by twofold serial dilution technique; details: UFPEDA 138, 20 h; procedure, shortened: as §1
Staphylococcus [15] = assay: Antimicrobial activity against coagulase-negative Staphylococcus H.A.M. 338 isolate after 20 hrs by twofold serial dilution technique; details: H.A.M. 338, 20 h; procedure, shortened: as §1
Bacillus subtilis [16] = assay: Antimicrobial activity against Bacillus subtilis UFPEDA 16 after 20 hrs by twofold serial dilution technique; details: UFPEDA 16, 20 h; procedure, shortened: as §1
Candida albicans [17] = assay: Antimicrobial activity against Candida albicans UFPEDA 1007 after 48 hrs by twofold serial dilution technique; details: UFPEDA 1007, 48 h; procedure, shortened: as §1
NCI-H292 [18] = assay: Cytotoxicity against human NCI-H292 cells at 10 ug/mL after 72 hrs by MTT assay; details: NCI-H292, 72 h, read-out: GI; procedure, shortened: as §3
Bacillus subtilis [19] = assay: Antimicrobial activity against Bacillus subtilis UFPEDA 16 at 300 ug/disk after 24 hrs by disk diffusion method; details: UFPEDA 16, 24 h, read-out: IZ; procedure, shortened: as §4
Serratia marcescens = assay: Antimicrobial activity against Serratia marcescens UFPEDA 398 at 300 ug/disk after 24 hrs by disk diffusion method; details: UFPEDA 398, 24 h, read-out: IZ; procedure, shortened: as §4
Candida albicans [20] = assay: Antimicrobial activity against Candida albicans UFPEDA 1007 at 300 ug/disk after 48 hrs by disk diffusion method; details: UFPEDA 1007, 48 h, read-out: IZ; procedure, shortened: as §4
NCI-H292 [21] = assay: Cytotoxicity against human NCI-H292 cells at 2.5 ug/mL after 72 hrs by MTT assay; details: NCI-H292, 72 h, read-out: GI; procedure, shortened: as §3
Staphylococcus aureus [22] = assay: Antimicrobial activity against multidrug-resistant Staphylococcus aureus H.C. 20905 isolate after 20 hrs by twofold serial dilution technique; details: H.C. 20905, 20 h; procedure, shortened: as §2
Enterococcus faecalis [23] = assay: Antimicrobial activity against multidrug-resistant Enterococcus faecalis H.C. 24962 isolate after 20 hrs by twofold serial dilution technique; details: H.C. 24962, 20 h; procedure, shortened: as §2
NCI-H292 [24] = assay: Cytotoxicity against human NCI-H292 cells at 5 ug/mL after 72 hrs by MTT assay; details: NCI-H292, 72 h, read-out: GI; procedure, shortened: as §3
Micrococcus luteus [25] = assay: Antimicrobial activity against Micrococcus luteus UFPEDA 06 after 20 hrs by twofold serial dilution technique; details: UFPEDA 06, 20 h; procedure, shortened: as §1
Staphylococcus aureus [26] = assay: Antimicrobial activity against multidrug-resistant Staphylococcus aureus H.C. 20489 isolate after 20 hrs by twofold serial dilution technique; details: H.C. 20489, 20 h; procedure, shortened: as §2
Pseudomonas aeruginosa = assay: Antimicrobial activity against Pseudomonas aeruginosa UFPEDA 39 at 300 ug/disk after 24 hrs by disk diffusion method; details: UFPEDA 39, 24 h, read-out: IZ; procedure, shortened: as §4
Staphylococcus aureus [27] = assay: Antimicrobial activity against Staphylococcus aureus UFPEDA 01 at 300 ug/disk after 24 hrs by disk diffusion method; details: UFPEDA 01, 24 h, read-out: IZ; procedure, shortened: as §4
Enterococcus faecalis [28] = assay: Antimicrobial activity against multidrug-resistant Enterococcus faecalis H.C. 21752 isolate after 20 hrs by twofold serial dilution technique; details: H.C. 21752, 20 h; procedure, shortened: as §2
Staphylococcus aureus [29] = assay: Antimicrobial activity against multidrug-resistant Staphylococcus aureus H.C. 21036 isolate after 20 hrs by twofold serial dilution technique; details: H.C. 21036, 20 h; procedure, shortened: as §2
Staphylococcus aureus [30] = assay: Antimicrobial activity against multidrug-resistant Staphylococcus aureus H.C. 20794 isolate after 20 hrs by twofold serial dilution technique; details: H.C. 20794, 20 h; procedure, shortened: as §2
HEp-2 [31] = assay: Cytotoxicity against human Hep2 cells at 2.5 ug/mL after 72 hrs by MTT assay; details: HEp-2, 72 h, read-out: GI; procedure, shortened: as §3
Staphylococcus aureus [32] = assay: Antimicrobial activity against multidrug-resistant Staphylococcus aureus H.C. 21141 isolate after 20 hrs by twofold serial dilution technique; details: H.C. 21141, 20 h; procedure, shortened: as §2

O=C1NC(=S)/C(=C/c2c(Cl)cccc2Cl)S1
MIC [1]: 4 µg/mL (≈ 13.8 µM)
MIC (Enterococcus faecalis [2]): 8 µg/mL (≈ 27.6 µM)
inhibition of growth at 1.25 µg/mL (NCI-H292 [3]): 4.36%
inhibition of growth at 1.25 µg/mL (HEp-2 [4]): -9.16%
zone of inhibition at 300 µg/disc (Enterococcus faecalis [5]): < 7 mm
inhibition of growth at 5 µg/mL (HEp-2 [6]): -2.39%
MIC (Staphylococcus aureus [7]): 4 µg/mL (≈ 13.8 µM)
inhibition of growth at 10 µg/mL (HEp-2 [8]): 8.73%
zone of inhibition at 300 µg/disc (Micrococcus luteus [9]): 18 mm
MIC (Staphylococcus aureus [10]): 8 µg/mL (≈ 27.6 µM)
zone of inhibition at 300 µg/disc (Escherichia coli): < 7 mm
zone of inhibition at 300 µg/disc [11]: 17 mm
MIC (Staphylococcus [12]): 4 µg/mL (≈ 13.8 µM)
MIC (Enterococcus faecalis [13]): 16 µg/mL (≈ 55.1 µM)
MIC (Enterococcus faecalis [14]): 16 µg/mL (≈ 55.1 µM)
MIC (Staphylococcus [15]): 4 µg/mL (≈ 13.8 µM)
MIC (Bacillus subtilis [16]): 8 µg/mL (≈ 27.6 µM)
MIC (Candida albicans [17]): 32 µg/mL (≈ 110 µM)
inhibition of growth at 10 µg/mL (NCI-H292 [18]): 32.8%
zone of inhibition at 300 µg/disc (Bacillus subtilis [19]): 20 mm
zone of inhibition at 300 µg/disc (Serratia marcescens): < 7 mm
zone of inhibition at 300 µg/disc (Candida albicans [20]): 15 mm
inhibition of growth at 2.5 µg/mL (NCI-H292 [21]): 7.7%
MIC (Staphylococcus aureus [22]): 4 µg/mL (≈ 13.8 µM)
MIC (Enterococcus faecalis [23]): 16 µg/mL (≈ 55.1 µM)
inhibition of growth at 5 µg/mL (NCI-H292 [24]): 10.3%
MIC (Micrococcus luteus [25]): 16 µg/mL (≈ 55.1 µM)
MIC (Staphylococcus aureus [26]): 4 µg/mL (≈ 13.8 µM)
zone of inhibition at 300 µg/disc (Pseudomonas aeruginosa): < 7 mm
zone of inhibition at 300 µg/disc (Staphylococcus aureus [27]): 20 mm
MIC (Enterococcus faecalis [28]): 8 µg/mL (≈ 27.6 µM)
MIC (Staphylococcus aureus [29]): 8 µg/mL (≈ 27.6 µM)
MIC (Staphylococcus aureus [30]): 4 µg/mL (≈ 13.8 µM)
inhibition of growth at 2.5 µg/mL (HEp-2 [31]): -4.24%
MIC (Staphylococcus aureus [32]): 8 µg/mL (≈ 27.6 µM)
